These results are taken from ChEMBL document CHEMBL4002604, “Evaluation of biological properties of 3,3',4,4'-benzophenonetetracarboxylic dianhydride derivatives and their ability to inhibit hexokinase activity” (2017).

For assay [1], the system named is P19. Description: Cytotoxicity against undifferentiated mouse P19 cells assessed as cell mass at 1 to 100 uM after 48 hrs by SRB assay relative to control. It is filed as functional. The method, boiled down:
(§1)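 Cell mass by SRB assay in P19 cells (CRL-1825), either undifferentiated (P19SCs) or differentiated (P19dCs). Cells exposed to 1, 10 or 100 µM for 24, 48 or 72 h. Values expressed relative to untreated control. Means ± SD from at least 4 independent measurements, 6 repeats each. Significance vs control at p<0.05.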
Background: Sulforhodamine B stains cellular protein and so reports cell mass.

For assay [2], the system named is P19. Description: Cytotoxicity against undifferentiated mouse P19 cells assessed as cell mass at 1 to 100 uM after 72 hrs by SRB assay relative to control. It is filed as functional. The gist of the method: as §1
Assay [3] relates to P19. Description: Cytotoxicity against differentiated mouse P19 cells assessed as cell mass at 1 to 100 uM after 72 hrs by SRB assay relative to control. It is filed as functional. The method, boiled down:
as §1

The test system of assay [4] is P19. Description: Cytotoxicity against undifferentiated mouse P19 cells assessed as metabolic activity at 1 to 100 uM after 72 hrs by resazurin assay relative to control. It is filed as functional. The gist of the method:
(§2)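 Metabolic activity by resazurin reduction in undifferentiated (P19SCs) or differentiated (P19dCs) P19 cells. Exposure to 1, 10 or 100 µM for 24, 48 or 72 h. Read-out relative to untreated control. Significance vs control at p<0.05.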

In assay [5] the test system is P19. Description: Cytotoxicity against differentiated mouse P19 cells assessed as metabolic activity at 1 to 100 uM after 24 hrs by resazurin assay relative to control. The format is functional. The method, boiled down:
as §2
On the technique in general: Resazurin is reduced to fluorescent resorufin, in cell work by metabolically active cells.

Assay [6] deals with P19. Description: Cytotoxicity against differentiated mouse P19 cells assessed as metabolic activity at 1 to 100 uM after 72 hrs by resazurin assay relative to control. It is filed as functional. The method, boiled down:
as §2

For assay [7], the system named is P19. Description: Cytotoxicity against undifferentiated mouse P19 cells assessed as mitochondrial membrane potential at 1 uM after 24 hrs by TMRF dye based fluorescence assay relative to control. It is filed as functional. The method, boiled down: (§3)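 Undifferentiated (P19SCs) or differentiated (P19dCs) P19 cells incubated 24 or 72 h with 1 or 100 µM. Mitochondrial membrane potential and mitochondrial superoxide levels measured and expressed relative to untreated control. Means ± SD from 4 independent measurements, at least 4 repeats each. Significance at p<0.05.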

In assay [8] the test system is P19. Description: Cytotoxicity against undifferentiated mouse P19 cells assessed as mitochondrial membrane potential at 1 uM after 72 hrs by TMRF dye based fluorescence assay relative to control. It is filed as functional. The gist of the method:
as §3

In assay [9] the test system is P19. Description: Cytotoxicity against undifferentiated mouse P19 cells assessed as mitochondrial membrane potential at 100 uM after 72 hrs by TMRF dye based fluorescence assay relative to control. The format is functional. The gist of the method:
as §3

The subject of assay [10] is P19. Description: Cytotoxicity against undifferentiated mouse P19 cells assessed as mitochondrial superoxide anion level at 1 uM after 24 hrs by MitoSox dye based fluorescence assay relative to control. The format is functional. The gist of the method: as §3
The test system of assay [11] is P19. Description: Cytotoxicity against undifferentiated mouse P19 cells assessed as mitochondrial superoxide anion level at 100 uM after 24 hrs by MitoSox dye based fluorescence assay relative to control. The format is functional. The method, boiled down: as §3
Assay [12] deals with P19. Description: Cytotoxicity against undifferentiated mouse P19 cells assessed as mitochondrial superoxide anion level at 1 uM after 72 hrs by MitoSox dye based fluorescence assay relative to control. The format is functional. The method, boiled down:
as §3

In assay [13] the test system is P19. Description: Cytotoxicity against undifferentiated mouse P19 cells assessed as mitochondrial superoxide anion level at 100 uM after 72 hrs by MitoSox dye based fluorescence assay relative to control. It is filed as functional. The gist of the method:
as §3

For assay [14], the system named is P19. Description: Cytotoxicity against differentiated mouse P19 cells assessed as mitochondrial membrane potential at 1 uM after 24 hrs by TMRF dye based fluorescence assay relative to control. The format is functional. The method, boiled down:
as §3

Assay [15] deals with P19. Description: Cytotoxicity against differentiated mouse P19 cells assessed as mitochondrial membrane potential at 1 uM after 72 hrs by TMRF dye based fluorescence assay relative to control. It is filed as functional. The gist of the method: as §3
The test system of assay [16] is P19. Description: Cytotoxicity against differentiated mouse P19 cells assessed as mitochondrial membrane potential at 100 uM after 72 hrs by TMRF dye based fluorescence assay relative to control. The format is functional. The method, boiled down:
as §3

Assay [17] concerns P19. Description: Cytotoxicity against differentiated mouse P19 cells assessed as mitochondrial superoxide anion level at 1 uM after 24 hrs by MitoSox dye based fluorescence assay relative to control. It is filed as functional. The method, boiled down: as §3
Assay [18] concerns P19. Description: Cytotoxicity against differentiated mouse P19 cells assessed as mitochondrial superoxide anion level at 100 uM after 24 hrs by MitoSox dye based fluorescence assay relative to control. The format is functional. The method, boiled down: as §3
The subject of assay [19] is P19. Description: Cytotoxicity against differentiated mouse P19 cells assessed as mitochondrial superoxide anion level at 1 uM after 72 hrs by MitoSox dye based fluorescence assay relative to control. The format is functional. The gist of the method: as §3
Assay [20] deals with P19. Description: Cytotoxicity against differentiated mouse P19 cells assessed as mitochondrial superoxide anion level at 100 uM after 72 hrs by MitoSox dye based fluorescence assay relative to control. It is filed as functional. The method, boiled down: as §3
Assay [21] deals with T1, Hexokinase-2 (Mus musculus) (UniProt O08528).
T1 sequence (whole entry): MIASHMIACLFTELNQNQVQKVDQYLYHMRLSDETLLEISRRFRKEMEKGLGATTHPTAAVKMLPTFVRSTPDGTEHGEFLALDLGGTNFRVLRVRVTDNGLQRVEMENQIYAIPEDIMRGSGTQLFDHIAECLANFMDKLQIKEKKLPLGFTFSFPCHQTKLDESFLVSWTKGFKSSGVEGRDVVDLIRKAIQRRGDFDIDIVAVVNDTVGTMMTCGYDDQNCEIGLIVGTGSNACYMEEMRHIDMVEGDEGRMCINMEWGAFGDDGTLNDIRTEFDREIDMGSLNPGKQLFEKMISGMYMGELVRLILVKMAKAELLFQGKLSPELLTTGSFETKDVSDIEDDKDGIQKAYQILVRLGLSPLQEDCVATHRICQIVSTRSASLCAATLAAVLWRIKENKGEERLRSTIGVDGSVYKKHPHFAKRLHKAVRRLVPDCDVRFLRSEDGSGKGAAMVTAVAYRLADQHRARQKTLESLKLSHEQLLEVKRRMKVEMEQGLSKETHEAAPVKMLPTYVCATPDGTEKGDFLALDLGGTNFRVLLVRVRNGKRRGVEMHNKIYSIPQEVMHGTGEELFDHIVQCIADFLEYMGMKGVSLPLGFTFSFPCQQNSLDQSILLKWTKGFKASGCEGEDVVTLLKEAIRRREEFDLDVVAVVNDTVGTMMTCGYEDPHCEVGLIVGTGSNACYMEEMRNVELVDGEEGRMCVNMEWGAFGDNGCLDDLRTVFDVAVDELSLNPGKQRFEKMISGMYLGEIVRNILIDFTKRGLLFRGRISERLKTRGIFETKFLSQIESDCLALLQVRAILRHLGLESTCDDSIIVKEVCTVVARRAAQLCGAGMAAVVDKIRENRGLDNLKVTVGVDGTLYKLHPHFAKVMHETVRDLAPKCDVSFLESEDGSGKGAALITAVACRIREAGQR
Description: Potency index, ratio of compound effect to 2-DG effect for inhibition of HK2 in mouse undifferentiated P19 cells.

Molecules are shown by their SMILES.

As to `O=C(c1ccc2c(c1)C(=O)N(c1cccc(O)c1)C2=O)c1ccc2c(c1)C(=O)N(c1cccc(O)c1)C2=O`, the Activity is reported as 79.9% with P19 [1]; 58.9% with P19 [2]; 71.9% in the assay with P19 [3]; 59.8% in the assay with P19 [4]; 100% in the assay on P19 [5]; 91.5% in the assay on P19 [6]. Also, the Activity in the assay on P19 [7] stood at 86%; in the assay with P19 [8], 110.4%; in the assay with P19 [9], 131.1%; in the assay on P19 [10], 83.2%; in the assay with P19 [11], 55.1%; in the assay on P19 [12], 106%. Besides, the Activity in the assay on P19 [13] turned out to be 108.3%; in the assay with P19 [14], 94.5%; with P19 [15] it was 87.8%; in the assay with P19 [16], 50.9%; in the assay with P19 [17], 112.2%; in the assay with P19 [18], 117.4%. In addition, the results for the Activity in the assay on P19 [19] and in the assay on P19 [20] were 105.3% and 149.1%, respectively. The Ratio in assay [21] is more than 500.
